Results as given in ChEMBL document CHEMBL1157638, “Fluorescent epigenetic small molecule induces expression of the tumor suppressor ras-association domain family 1A and inhibits human prostate xenograft” (J Med Chem, 2010).

Assays:
NCI-H460 = test: Growth inhibition of human NCI-H460 cells assessed as cell growth at 1 uM relative to untreated control; type: functional; settings: read-out: Activity
NCI-H322M = test: Growth inhibition of human NCI-H322M cells assessed as cell growth at 100 nM relative to untreated control; type: functional; settings: read-out: Activity
OVCAR-5 [1] = test: Growth inhibition of human OVCAR5 cells assessed as cell growth at 1 uM relative to untreated control; type: functional; settings: read-out: Activity
UACC-62 = test: Growth inhibition of human UACC62 cells assessed as cell growth at 100 nM relative to untreated control; type: functional; settings: read-out: Activity
SF-268 [2] = test: Growth inhibition of human SF268 cells assessed as cell growth at 1 uM relative to untreated control; type: functional; settings: read-out: Activity
SN12C = test: Growth inhibition of human SN12C cells assessed as cell growth at 10 nM relative to untreated control; type: functional; settings: read-out: Activity
SK-MEL-28 = test: Growth inhibition of human SK-MEL-28 cells assessed as cell growth at 10 nM relative to untreated control; type: functional; settings: read-out: Activity
OVCAR-5 [3] = test: Growth inhibition of human OVCAR5 cells; type: functional
BT-549 = test: Growth inhibition of human BT549 cells assessed as cell growth at 10 nM relative to untreated control; type: functional; settings: read-out: Activity
KM12 = test: Growth inhibition of human KM12 cells assessed as cell growth at 1 nM relative to untreated control; type: functional; settings: read-out: Activity
SNB-19 [4] = test: Growth inhibition of human SNB19 cells assessed as cell growth at 10 nM relative to untreated control; type: functional; settings: read-out: Activity
LOX IMVI = test: Growth inhibition of human LOXIMVI cells assessed as cell growth at 100 nM relative to untreated control; type: functional; settings: read-out: Activity
SW-620 = test: Growth inhibition of human SW620 cells assessed as cell growth at 1 nM relative to untreated control; type: functional; settings: read-out: Activity
IGROV-1 = test: Growth inhibition of human IGROV1 cells assessed as cell growth at 100 nM relative to untreated control; type: functional; settings: read-out: Activity
HCT-15 = test: Growth inhibition of human HCT15 cells assessed as cell growth at 10 nM relative to untreated control; type: functional; settings: read-out: Activity
Outline: (§1)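 Run externally at the National Cancer Institute as a 59-cell-line panel screen, with concentrations up to 100 μM. Growth was scored relative to control, where negative growth or total cell kill was possible. Data are in the Supporting Information.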

SF-539 = test: Growth inhibition of human SF539 cells assessed as cell growth at 10 uM relative to untreated control; type: functional; settings: read-out: Activity
MCF7 [5] = test: Growth inhibition of human MCF7 cells assessed as cell growth at 1 uM relative to untreated control; type: functional; settings: read-out: Activity
HCT-116 [6] = test: Growth inhibition of human HCT116 cells assessed as cell growth at 100 nM relative to untreated control; type: functional; settings: read-out: Activity; outline: as §1
[7] = Therapeutic index, ratio of toxic dose in BALB/c mouse to antitumor dose in human PC3 cells xenografted BALB/c mouse; type: cell-based, PC-3; settings: in vivo, read-out: TI
TK-10 [8] = test: Growth inhibition of human TK10 cells assessed as cell growth at 100 nM relative to untreated control; type: functional; settings: read-out: Activity
NCI/ADR-RES [9] = test: Growth inhibition of human NCI/ADR-RES cells assessed as cell growth at 10 nM relative to untreated control; type: functional; settings: read-out: Activity
SF-295 = test: Growth inhibition of human SF295 cells assessed as cell growth at 1 nM relative to untreated control; type: functional; settings: read-out: Activity
SR = test: Growth inhibition of human SR cells assessed as cell growth at 1 uM relative to untreated control; type: functional; settings: read-out: Activity
TK-10 [10] = test: Growth inhibition of human TK10 cells assessed as cell growth at 10 uM relative to untreated control; type: functional; settings: read-out: Activity
[11] = Growth inhibition of human Hs 578T cells assessed as cell growth at 10 nM relative to untreated control; type: functional; settings: read-out: Activity
HOP-62 = test: Growth inhibition of human HOP62 cells assessed as cell growth at 1 uM relative to untreated control; type: functional; settings: read-out: Activity; outline: as §1
HCC 2998 [12] = test: Growth inhibition of human HCC2998 cells; type: functional; settings: read-out: LC50 (the source's name); outline: as §1
SNB-75 [13] = test: Growth inhibition of human SNB75 cells assessed as cell growth at 1 nM relative to untreated control; type: functional; settings: read-out: Activity
NCI-H226 [14] = test: Growth inhibition of human NCI-H226 cells; type: functional
HCT-116 [15] = test: Growth inhibition of human HCT116 cells assessed as cell growth at 10 uM relative to untreated control; type: functional; settings: read-out: Activity; outline: as §1
NCI/ADR-RES [16] = test: Growth inhibition of human NCI/ADR-RES cells assessed as cell growth at 100 nM relative to untreated control; type: functional; settings: read-out: Activity
MCF7 [17] = test: Growth inhibition of human MCF7 cells assessed as cell growth at 100 nM relative to untreated control; type: functional; settings: read-out: Activity
K562 = test: Growth inhibition of human K562 cells assessed as cell growth at 1 uM relative to untreated control; type: functional; settings: read-out: Activity
RXF 393 = test: Growth inhibition of human RXF393 cells assessed as cell growth at 100 nM relative to untreated control; type: functional; settings: read-out: Activity
U-251 = test: Growth inhibition of human U251 cells; type: functional
OVCAR-4 = test: Growth inhibition of human OVCAR4 cells assessed as cell growth at 100 nM relative to untreated control; type: functional; settings: read-out: Activity
HL-60(TB) = test: Growth inhibition of human HL-60(TB) cells; type: functional; settings: read-out: LC50 (the source's name)
HCC 2998 [18] = test: Growth inhibition of human HCC2998 cells assessed as cell growth at 10 nM relative to untreated control; type: functional; settings: read-out: Activity; outline: as §1
UACC-257 [19] = test: Growth inhibition of human UACC257 cells assessed as cell growth at 10 nM relative to untreated control; type: functional; settings: read-out: Activity
SF-268 [20] = test: Growth inhibition of human SF268 cells assessed as cell growth at 10 uM relative to untreated control; type: functional; settings: read-out: Activity
NCI-H226 [21] = test: Growth inhibition of human NCI-H226 cells assessed as cell growth at 1 nM relative to untreated control; type: functional; settings: read-out: Activity
SNB-19 [22] = test: Growth inhibition of human SNB19 cells assessed as cell growth at 10 uM relative to untreated control; type: functional; settings: read-out: Activity
EKVX = test: Growth inhibition of human EKVX cells assessed as cell growth at 1 uM relative to untreated control; type: functional; settings: read-out: Activity; outline: as §1
HOP-92 = test: Growth inhibition of human HOP92 cells assessed as cell growth at 10 uM relative to untreated control; type: functional; settings: read-out: Activity; outline: as §1
UACC-257 [23] = test: Growth inhibition of human UACC257 cells; type: functional
Malme-3M = test: Growth inhibition of human MALME-3M cells assessed as cell growth at 10 uM relative to untreated control; type: functional; settings: read-out: Activity
TK-10 [24] = test: Growth inhibition of human TK10 cells assessed as cell growth at 10 nM relative to untreated control; type: functional; settings: read-out: Activity
SNB-75 [25] = test: Growth inhibition of human SNB75 cells assessed as cell growth at 100 nM relative to untreated control; type: functional; settings: read-out: Activity
SNB-19 [26] = test: Growth inhibition of human SNB19 cells assessed as cell growth at 1 uM relative to untreated control; type: functional; settings: read-out: Activity
[27] = read-out: LC50 (the source's name)

COc1ccc2c(c1)[nH]c1c(C)c(OS(=O)(=O)c3cccc4c(N(C)C)cccc34)ccc12 gave a growth at 1 µM (NCI-H460) of 9%, a growth at 0.1 µM (NCI-H322M) of 94% and a growth at 1 µM (OVCAR-5 [1]) of 101%. The growth at 0.1 µM (UACC-62) was 75%, the growth at 1 µM (SF-268 [2]) was 44% and the growth at 0.01 µM (SN12C) was 92%. It also gave a growth at 0.01 µM (SK-MEL-28) of 87%, a GI50 (OVCAR-5 [3]) of 56.1 µM and a TGI (OVCAR-5 [3]) greater than 100 µM. It also gave a CC50 (OVCAR-5 [3]; [27]) greater than 100 µM, a growth at 0.01 µM (BT-549) of 90% and a growth at 0.001 µM (KM12) of 110%. For the same compound, the growth at 0.01 µM (SNB-19 [4]) was 88%, the growth at 0.1 µM (LOX IMVI) was 91% and the growth at 0.001 µM (SW-620) was 103%. For the same compound, the growth at 0.1 µM (IGROV-1) was 98%, the growth at 0.01 µM (HCT-15) was 92% and the growth at 10 µM (SF-539) was -32%. It also gave a growth at 1 µM (MCF7 [5]) of 10%, a growth at 0.1 µM (HCT-116 [6]) of 94% and a selectivity ratio [7] greater than 55. For the same compound, the growth at 0.1 µM (TK-10 [8]) was 107%, the growth at 0.01 µM (NCI/ADR-RES [9]) was 111% and the growth at 0.001 µM (SF-295) was 94%. The growth at 1 µM (SR) was 13%, the growth at 10 µM (TK-10 [10]) was 6% and the growth at 0.01 µM [11] was 103%. The growth at 1 µM (HOP-62) was 55%, the CC50 (HCC 2998 [12]) was greater than 100 µM and the growth at 0.001 µM (SNB-75 [13]) was 107%. The GI50 (NCI-H226 [14]) was 11.3 µM, the TGI (NCI-H226 [14]) was greater than 100 µM and the CC50 (NCI-H226 [14]; [27]) was greater than 100 µM. It also gave a growth at 10 µM (HCT-116 [15]) of 5%, a growth at 0.1 µM (NCI/ADR-RES [16]) of 93% and a growth at 0.1 µM (MCF7 [17]) of 81%. The growth at 1 µM (K562) was 5%, the growth at 0.1 µM (RXF 393) was 100% and the GI50 (U-251) was 4.28 µM. For the same compound, the TGI (U-251) was greater than 100 µM, the CC50 (U-251; [27]) was greater than 100 µM and the growth at 0.1 µM (OVCAR-4) was 87%. The CC50 (HL-60(TB)) was greater than 100 µM, the growth at 0.01 µM (HCC 2998 [18]) was 101% and the growth at 0.01 µM (UACC-257 [19]) was 109%. For the same compound, the growth at 10 µM (SF-268 [20]) was 27%, the growth at 0.001 µM (NCI-H226 [21]) was 91% and the growth at 10 µM (SNB-19 [22]) was 27%. The growth at 1 µM (EKVX) was 35%, the growth at 10 µM (HOP-92) was -1% and the GI50 (UACC-257 [23]) was 11.5 µM. It also gave a TGI (UACC-257 [23]) greater than 100 µM, a CC50 (UACC-257 [23]; [27]) greater than 100 µM and a growth at 10 µM (Malme-3M) of 12%. For the same compound, the growth at 0.01 µM (TK-10 [24]) was 94%, the growth at 0.1 µM (SNB-75 [25]) was 99% and the growth at 1 µM (SNB-19 [26]) was 45%.
